Results published in ChEMBL document CHEMBL1125337, “Synthesis and antibacterial activity of a series of basic amides of teicoplanin and deglucoteicoplanin with polyamines” (J Med Chem, 1992).
≈ marks a conversion by molar mass, not a printed value.

Columns and labels:
[1] = Association constant to Ac2-L-Lys-D-Ala-D-Ala determined at pH 9; Value ranges from (9.5E4-3.5E5)
Enterococcus faecalis = test: Minimum inhibitory concentration against Enterococcus faecalis ATCC 7080; assay type: functional
Summary of the method: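 Microbroth dilution MIC (µg/mL), final inoculum 10^4 cfu/mL, incubated 24 h at 37 °C in air.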

Staphylococcus aureus = test: Minimum inhibitory concentration against Staphylococcus aureus L 165; assay type: functional
Summary of the method: (§1)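 MIC (µg/mL) by microbroth dilution in Iso-Sensitest broth; final inoculum 10^4 cfu/mL; 24 h at 37 °C in air.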

[2] = test system: Staphylococcus epidermidis; test: Minimum inhibitory concentration against Staphylococcus epidermidis ATCC 12228; assay type: functional; summary of the method: as §1
Streptococcus pneumoniae = test: Minimum inhibitory concentration against Streptococcus pneumoniae L 44; assay type: functional
Summary of the method: (§2)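 MIC (µg/mL) by microbroth dilution in Todd-Hewitt broth, final inoculum 10^4 cfu/mL, incubated 24 h at 37 °C in air.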

[3] = test system: Staphylococcus haemolyticus; test: Minimum inhibitory concentration against Staphylococcus haemolyticus L 602; assay type: functional; summary of the method: as §1
Streptococcus pyogenes = test: Minimum inhibitory concentration against Streptococcus pyogenes L 49; assay type: functional; summary of the method: as §2
Escherichia coli = test: Minimum inhibitory concentration against Escherichia coli L 47; assay type: functional; summary of the method: as §1
Proteus vulgaris = test: Minimum inhibitory concentration against Proteus vulgaris ATCC 881; assay type: functional; summary of the method: as §1
Pseudomonas aeruginosa = test: Minimum inhibitory concentration against Pseudomonas aeruginosa ATCC 10145; assay type: functional; summary of the method: as §1

SMILES | Ka [1] [M⁻¹] | MIC (Enterococcus faecalis) [µg/mL] | MIC (Staphylococcus aureus) [µg/mL] | MIC [2] [µg/mL] | MIC (Streptococcus pneumoniae) [µg/mL] | MIC [3] [µg/mL] | MIC (Streptococcus pyogenes) [µg/mL] | MIC (Escherichia coli) [µg/mL] | MIC (Proteus vulgaris) [µg/mL] | MIC (Pseudomonas aeruginosa) [µg/mL]
CC(=O)N[C@@H]1[C@H](O[C@@H]2c3ccc(c(Cl)c3)Oc3cc4cc(c3O[C@@H]3O[C@@H](CO)[C@@H](O)[C@H](O)[C@@H]3NC(=O)CCCCCCC(C)C)Oc3ccc(cc3Cl)C[C@H]3NC(=O)[C@H](N)c5ccc(O)c(c5)Oc5cc(O)cc(c5)[C@H](NC3=O)C(=O)N[C@H]4C(=O)N[C@H]3C(=O)N[C@@H]2C(=O)N[C@H](C(=O)NCCCNCCNCCCN)c2cc(O)cc(O[C@H]4O[C@H](CO)[C@@H](O)[C@@H](O)[C@@H]4O)c2-c2cc3ccc2O)O[C@@H](CO)[C@@H](O)[C@@H]1O | 350000 | 0.125 (≈ 0.0614 µM) | 0.25 (≈ 0.123 µM) | 0.125 (≈ 0.0614 µM) | 0.125 (≈ 0.0614 µM) | 0.125 (≈ 0.0614 µM) | 0.063 (≈ 0.0309 µM) | – | – | –
CN(C)CCCN1CCCCN(C(=O)[C@H]2NC(=O)[C@H]3NC(=O)[C@H](NC(=O)[C@@H]4NC(=O)[C@H]5NC(=O)[C@@H](Cc6ccc(c(Cl)c6)Oc6cc4cc(c6O)Oc4ccc(cc4Cl)[C@H]3O)NC(=O)[C@H](N)c3ccc(O)c(c3)Oc3cc(O)cc5c3)c3ccc(O)c(c3)-c3c(O)cc(O)cc32)CCCC1 | – | 0.125 (≈ 0.0888 µM) | 0.063 (≈ 0.0447 µM) | 0.063 (≈ 0.0447 µM) | 0.125 (≈ 0.0888 µM) | – | 0.063 (≈ 0.0447 µM) | 8 (≈ 5.68 µM) | 128 (≈ 90.9 µM) | 32 (≈ 22.7 µM)
N[C@H]1C(=O)N[C@@H]2Cc3ccc(c(Cl)c3)Oc3cc4cc(c3O)Oc3ccc(cc3Cl)[C@@H](O)[C@@H]3NC(=O)[C@H](NC(=O)[C@@H]4NC(=O)[C@@H](NC2=O)c2cc(O)cc(c2)Oc2cc1ccc2O)c1ccc(O)c(c1)-c1c(O)cc(O)cc1[C@@H](C(=O)N1CCNCCNCCNCCNCCNCC1)NC3=O | – | 0.5 (≈ 0.347 µM) | 0.125 (≈ 0.0868 µM) | 0.125 (≈ 0.0868 µM) | 0.25 (≈ 0.174 µM) | 1 (≈ 0.695 µM) | 0.25 (≈ 0.174 µM) | > 128 | > 128 | > 128
CC(=O)N[C@@H]1[C@H](O[C@@H]2c3ccc(c(Cl)c3)Oc3cc4cc(c3O[C@@H]3O[C@@H](CO)[C@@H](O)[C@H](O)[C@@H]3NC(=O)CCCCCCC(C)C)Oc3ccc(cc3Cl)C[C@H]3NC(=O)[C@H](N)c5ccc(O)c(c5)Oc5cc(O)cc(c5)[C@H](NC3=O)C(=O)N[C@H]4C(=O)N[C@H]3C(=O)N[C@@H]2C(=O)N[C@H](C(=O)NCCCNCCCN)c2cc(O)cc(O[C@H]4O[C@H](CO)[C@@H](O)[C@@H](O)[C@@H]4O)c2-c2cc3ccc2O)O[C@@H](CO)[C@@H](O)[C@@H]1O | 350000 | 0.5 (≈ 0.251 µM) | 1 (≈ 0.502 µM) | 0.25 (≈ 0.125 µM) | 0.125 (≈ 0.0627 µM) | 2 (≈ 1 µM) | 0.125 (≈ 0.0627 µM) | – | – | –
N[C@H]1C(=O)N[C@@H]2Cc3ccc(c(Cl)c3)Oc3cc4cc(c3O)Oc3ccc(cc3Cl)[C@@H](O)[C@@H]3NC(=O)[C@H](NC(=O)[C@@H]4NC(=O)[C@@H](NC2=O)c2cc(O)cc(c2)Oc2cc1ccc2O)c1ccc(O)c(c1)-c1c(O)cc(O)cc1[C@@H](C(=O)NCCN1CCCCNCCCC1)NC3=O | – | 0.125 (≈ 0.0915 µM) | 0.125 (≈ 0.0915 µM) | 0.063 (≈ 0.0461 µM) | 0.125 (≈ 0.0915 µM) | 0.125 (≈ 0.0915 µM) | 0.063 (≈ 0.0461 µM) | 8 (≈ 5.86 µM) | 64 (≈ 46.8 µM) | 64 (≈ 46.8 µM)
NCCCN1CCCCN(CCCNC(=O)[C@H]2NC(=O)[C@H]3NC(=O)[C@H](NC(=O)[C@@H]4NC(=O)[C@H]5NC(=O)[C@@H](Cc6ccc(c(Cl)c6)Oc6cc4cc(c6O)Oc4ccc(cc4Cl)[C@H]3O)NC(=O)[C@H](N)c3ccc(O)c(c3)Oc3cc(O)cc5c3)c3ccc(O)c(c3)-c3c(O)cc(O)cc32)CCCC1 | – | 0.125 (≈ 0.087 µM) | 0.063 (≈ 0.0438 µM) | 0.063 (≈ 0.0438 µM) | 0.125 (≈ 0.087 µM) | 0.125 (≈ 0.087 µM) | 0.063 (≈ 0.0438 µM) | 4 (≈ 2.78 µM) | 128 (≈ 89.1 µM) | 16 (≈ 11.1 µM)
CC(=O)N[C@@H]1[C@H](O[C@@H]2c3ccc(c(Cl)c3)Oc3cc4cc(c3O[C@@H]3O[C@@H](CO)[C@@H](O)[C@H](O)[C@@H]3NC(=O)CCCCCCC(C)C)Oc3ccc(cc3Cl)C[C@H]3NC(=O)[C@H](N)c5ccc(O)c(c5)Oc5cc(O)cc(c5)[C@H](NC3=O)C(=O)N[C@H]4C(=O)N[C@H]3C(=O)N[C@@H]2C(=O)N[C@H](C(=O)N2CCNCCNCCNCCNCCNCC2)c2cc(O)cc(O[C@H]4O[C@H](CO)[C@@H](O)[C@@H](O)[C@@H]4O)c2-c2cc3ccc2O)O[C@@H](CO)[C@@H](O)[C@@H]1O | 350000 | 0.125 (≈ 0.059 µM) | 0.25 (≈ 0.118 µM) | 0.125 (≈ 0.059 µM) | 0.063 (≈ 0.0297 µM) | 8 (≈ 3.77 µM) | 0.063 (≈ 0.0297 µM) | – | – | –
CC(=O)N[C@@H]1[C@H](O[C@@H]2c3ccc(c(Cl)c3)Oc3cc4cc(c3O[C@@H]3O[C@@H](CO)[C@@H](O)[C@H](O)[C@@H]3NC(=O)CCCCCCC(C)C)Oc3ccc(cc3Cl)C[C@H]3NC(=O)[C@H](N)c5ccc(O)c(c5)Oc5cc(O)cc(c5)[C@H](NC3=O)C(=O)N[C@H]4C(=O)N[C@H]3C(=O)N[C@@H]2C(=O)N[C@H](C(=O)NCCCN(CCCN)CCCN)c2cc(O)cc(O[C@H]4O[C@H](CO)[C@@H](O)[C@@H](O)[C@@H]4O)c2-c2cc3ccc2O)O[C@@H](CO)[C@@H](O)[C@@H]1O | 350000 | 0.125 (≈ 0.061 µM) | 0.125 (≈ 0.061 µM) | 0.125 (≈ 0.061 µM) | 0.063 (≈ 0.0307 µM) | 2 (≈ 0.976 µM) | 0.063 (≈ 0.0307 µM) | – | – | –
CC(=O)N[C@@H]1[C@H](O[C@@H]2c3ccc(c(Cl)c3)Oc3cc4cc(c3O[C@@H]3O[C@@H](CO)[C@@H](O)[C@H](O)[C@@H]3NC(=O)CCCCCCC(C)C)Oc3ccc(cc3Cl)C[C@H]3NC(=O)[C@H](N)c5ccc(O)c(c5)Oc5cc(O)cc(c5)[C@H](NC3=O)C(=O)N[C@H]4C(=O)N[C@H]3C(=O)N[C@@H]2C(=O)N[C@H](C(=O)N2CCCCN(CCCN(C)C)CCCC2)c2cc(O)cc(O[C@H]4O[C@H](CO)[C@@H](O)[C@@H](O)[C@@H]4O)c2-c2cc3ccc2O)O[C@@H](CO)[C@@H](O)[C@@H]1O | 350000 | 0.125 (≈ 0.0598 µM) | 0.125 (≈ 0.0598 µM) | 0.063 (≈ 0.0302 µM) | 0.125 (≈ 0.0598 µM) | 0.5 (≈ 0.239 µM) | 0.063 (≈ 0.0302 µM) | – | – | –
CCN(CC)CCN(CCCN)CCCNC(=O)[C@H]1NC(=O)[C@H]2NC(=O)[C@H](NC(=O)[C@@H]3NC(=O)[C@H]4NC(=O)[C@@H](Cc5ccc(c(Cl)c5)Oc5cc3cc(c5O)Oc3ccc(cc3Cl)[C@H]2O)NC(=O)[C@H](N)c2ccc(O)c(c2)Oc2cc(O)cc4c2)c2ccc(O)c(c2)-c2c(O)cc(O)cc21 | – | 0.125 (≈ 0.0886 µM) | 0.125 (≈ 0.0886 µM) | 0.032 (≈ 0.0227 µM) | 0.125 (≈ 0.0886 µM) | 0.125 (≈ 0.0886 µM) | 0.125 (≈ 0.0886 µM) | 32 (≈ 22.7 µM) | > 128 | 128 (≈ 90.7 µM)
